Data reported in ChEMBL document CHEMBL6087445, “Discovery of Non-Covalent Inhibitors for SARS-CoV-2 PLpro: Integrating Virtual Screening, Synthesis, and Experimental Validation” (ACS Med Chem Lett, 2024).

What was measured:
[1] = Microsomal stability in human liver microsomes assessed as parent compound remaining measured after 30 mins by LC-MS/MS analysis; format: ADME, Microsome; details: read-out: Stability
[2] = Microsomal stability in mouse liver microsomes assessed as parent compound remaining measured after 30 mins by LC-MS/MS analysis; format: ADME, Microsome; details: read-out: Stability
[3] = Microsomal stability in rat liver microsomes assessed as parent compound remaining measured after 30 mins by LC-MS/MS analysis; format: ADME, Microsome; details: read-out: Stability
[4] = test system: Severe acute respiratory syndrome coronavirus 2; experiment: Binding affinity to recombinant SARS-CoV-2 PLpro extracted from Escherichia coli BL21 (DE3) cells assessed as change in melting temperature at 1000 uM by DSF analysis
[5] = test system: Severe acute respiratory syndrome coronavirus 2; experiment: Inhibition of recombinant SARS-CoV-2 PLpro extracted from Escherichia coli BL21 (DE3) cells in presence of CHAPS detergent by microplate reader analysis
Summary of the method: (§1)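 SARS-CoV-2 PLpro enzymatic inhibition run with and without 1 mM CHAPS detergent; GRL0617 served as positive control.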

[6] = test system: Severe acute respiratory syndrome coronavirus 2; experiment: Inhibition of recombinant SARS-CoV-2 PLpro extracted from Escherichia coli BL21 (DE3) cells in absence of CHAPS detergent by microplate reader analysis; summary of the method: as §1
[7] = Selectivity ratio of CC50 for cytotoxicity against human HepG2 cells to CC50 for African green monkey Vero cells; format: toxicity, cell-based; details: HepG2 cells and Vero cells
[8] = test system: Severe acute respiratory syndrome coronavirus 2; experiment: Inhibition of recombinant SARS-CoV-2 PLpro extracted from Escherichia coli BL21 (DE3) cells in presence of 0.01% triton by microplate reader analysis
[9] = test system: Severe acute respiratory syndrome coronavirus 2; experiment: Inhibition of recombinant SARS-CoV-2 PLpro extracted from Escherichia coli BL21 (DE3) cells in absence of 0.01% triton by microplate reader analysis

CNC(=O)c1ccc(-c2ccc3nccc(NC4CCNCC4)c3n2)cn1
remaining at 0.5 h [1]: 94.4% | remaining at 0.5 h [2]: 93.4% | remaining at 0.5 h [3]: 97.4% | ΔTm [4]: > 1 °C

CS(=O)(=O)c1cccc(-c2ccc3nccc(N4CCNCC4)c3n2)c1
remaining at 0.5 h [1]: 55.1% | ΔTm [4]: > 1 °C

CN1CCC(Nc2ccnc3ccc(-c4ccc(C(=O)NCCO)nc4)nc23)CC1
remaining at 0.5 h [1]: 95.5% | remaining at 0.5 h [2]: 97.3% | remaining at 0.5 h [3]: 94.2% | ΔTm [4]: > 1 °C

COc1ccc(-c2ccc3nccc(N[C@@H]4CCNC4)c3n2)cn1
remaining at 0.5 h [1]: 54.6% | inhibition [5]: Active; Compound Is Not An Aggregator | inhibition [6]: Active; Compound Is Not An Aggregator | ΔTm [4]: > 1 °C | selectivity ratio [7]: 2

Cn1ccc(-c2ccc3nccc(N[C@@H]4CCNC4)c3n2)cc1=O
remaining at 0.5 h [1]: 98% | remaining at 0.5 h [2]: > 99% | remaining at 0.5 h [3]: 94.3% | inhibition [8]: Active; Compound Is Not An Aggregator | inhibition [9]: Active; Compound Is Not An Aggregator | ΔTm [4]: > 1 °C | selectivity ratio [7]: 2
